Values after ≈ are worked out from the molar mass of the structure shown. Active and inactive are the calls of the source. No cut-off for these calls is given here. A value given as a limit tells only on which side of the number the result lay.

The values below come from ChEMBL document CHEMBL3813689, “Discovery of Potent Benzofuran-Derived Diapophytoene Desaturase (CrtN) Inhibitors with Enhanced Oral Bioavailability for the Treatment of Methicillin-Resistant Staphylococcus aureus (MRSA) Infections” (J Med Chem, 2016).

Series [1] has as its system Staphylococcus aureus. The series is described as follows: Inhibition of staphyloxanthin pigment formation in Staphylococcus aureus Newman after 48 hrs by spectrophotometric method. It counts as functional, organism-based. In short, it runs like this:
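Compounds as 20 mM DMSO stocks, serial 2-fold dilutions in DMSO; 40 µL added to 4 mL TSB culture, 37 °C for 48 h, in triplicate. Cells washed twice with PBS, pigment extracted with methanol, OD450 measured; IC50 from dose-response curve fit of OD data.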

Series [2] concerns the target T1, 4,4'-diapophytoene desaturase (4,4'-diaponeurosporene-forming) (Staphylococcus aureus (strain Newman), UniProt O07855).
T1 sequence (O07855 whole entry): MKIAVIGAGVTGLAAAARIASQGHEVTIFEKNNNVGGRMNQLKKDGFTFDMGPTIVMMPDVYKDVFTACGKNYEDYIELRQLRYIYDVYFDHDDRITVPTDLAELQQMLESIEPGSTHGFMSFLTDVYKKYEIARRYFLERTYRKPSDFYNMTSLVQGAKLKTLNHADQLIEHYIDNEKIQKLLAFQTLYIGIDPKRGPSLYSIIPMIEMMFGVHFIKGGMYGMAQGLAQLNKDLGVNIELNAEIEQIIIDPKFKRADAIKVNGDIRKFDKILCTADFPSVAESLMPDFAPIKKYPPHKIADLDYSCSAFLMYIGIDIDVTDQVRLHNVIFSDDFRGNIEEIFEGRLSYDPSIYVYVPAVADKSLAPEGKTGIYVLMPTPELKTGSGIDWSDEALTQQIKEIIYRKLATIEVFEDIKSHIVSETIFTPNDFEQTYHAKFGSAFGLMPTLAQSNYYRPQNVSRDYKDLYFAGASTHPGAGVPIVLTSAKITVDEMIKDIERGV
The series is described as follows: Inhibition of Staphylococcus aureus Newman 6His-tagged CrtN expressed in Escherichia coli BL21(DE3) using diapophytoene as substrate assessed as pigment formation after overnight incubation by spectrophotometric method. The arrangement: species or system Staphylococcus aureus subsp. aureus str. Newman. In short, it runs like this:
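Lysate of E. coli BL21(DE3) expressing 6His-CrtN (IPTG 0.5 mM, 16 °C overnight), ~1.41 mg CrtN per reaction, with diapophytoene–phosphatidylcholine emulsion in 0.02 M HEPES pH 7.5 plus FAD. Anaerobic via glucose oxidase 20 U/mL, catalase 20000 U/mL, glucose 2 mM (final). Started with lysate, overnight at 37 °C; triplicate.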

Series [3] can be described thus: Aqueous solubility of the compound by HPLC method. It counts as physicochemical. The method in brief:
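Calibration with standards at 50, 100, 200, 400 and 800 µg/mL in methanol (peak area vs concentration). 10 mg solid stirred in 1 mL pure water for 24 h, more added if still clear; syringe-filtered, 10 µL injected; solubility read from calibration curve.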

Series [4] deals with Trichophyton rubrum. The series is described as follows: Antifungal activity against Trichophyton rubrum measured after 7 days by serial dilution method. It counts as functional. The method in brief:
(§1)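 Broth serial dilution MIC per NCCLS in RPMI 1640 buffered with 0.165 M MOPS; compounds in DMSO diluted in medium. Dermatophytes incubated at 28 °C, read at 7 days. MIC taken as lowest concentration giving ≥80% growth inhibition versus control (turbidity).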

For series [5], the system named is Trichophyton verrucosum. The experiment in a line: Antifungal activity against Trichophyton verrucosum measured after 7 days by serial dilution method. Format: functional. In short, it runs like this: as §1
For series [6], the system named is Nannizzia gypsea. The series is described as follows: Antifungal activity against Microsporum gypseum measured after 7 days by serial dilution method. Format: functional. The method in brief: as §1
Series [7] deals with Trichophyton mentagrophytes. The series is described as follows: Antifungal activity against Trichophyton mentagrophytes measured after 7 days by serial dilution method. It counts as functional. In short, it runs like this:
as §1

The subject of series [8] is Staphylococcus aureus. The experiment in a line: Antibacterial activity against Staphylococcus aureus USA400 MW2 infected Balb/c mouse assessed as reduction of bacterial survival in liver at 5.2 mg, ip bid administered for 4.5 days followed by bacterial infection measured after 5 days. Format: functional. The method in brief: (§2)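 Female BALB/c mice, 6–8 weeks. Compound in sterile water ip once and every 12 h for 108 h, total 50 or 200 mg/kg; water controls. Infected 12 h after first dose with 4 × 10^7 CFU USA400 MW2 (100 µL). Killed 5 days post infection; liver or kidney CFU counted on TSA after homogenising in PBS/0.1% Triton X-100. n = 13; two-tailed Mann-Whitney.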

Series [9] relates to Staphylococcus aureus. The series is described as follows: Antibacterial activity against Staphylococcus aureus Mu50 infected Balb/c mouse assessed as reduction of bacterial survival in kidney at 1.3 mg, ip bid administered for 4.5 days followed by bacterial infection measured after 5 days. Format: functional.
For series [10], the system named is Staphylococcus aureus. The experiment in a line: Antibacterial activity against Staphylococcus aureus USA400 MW2 infected Balb/c mouse assessed as reduction of bacterial survival in liver at 1.3 mg, ip bid administered for 4.5 days followed by bacterial infection measured after 5 days. It counts as functional. In short, it runs like this: as §2
The test system of series [11] is Staphylococcus aureus. The experiment in a line: Antibacterial activity against Staphylococcus aureus Mu50 infected Balb/c mouse assessed as reduction of bacterial survival in liver at 1.3 mg, ip bid administered for 4.5 days followed by bacterial infection measured after 5 days. Format: functional.
The test system of series [12] is Staphylococcus aureus. The experiment in a line: Antibacterial activity against Staphylococcus aureus Mu50 infected Balb/c mouse assessed as reduction of bacterial survival in liver at 5.2 mg, ip bid for 4.5 days administered for 4.5 days followed by bacterial infection measured after 5 days. Format: functional.
Series [13] relates to Staphylococcus aureus. The series is described as follows: Antibacterial activity against Staphylococcus aureus USA400 MW2 infected Balb/c mouse assessed as reduction of bacterial survival in kidney at 5.2 mg, ip bid administered for 4.5 days followed by bacterial infection measured after 5 days. It counts as functional. The method in brief:
as §2

Series [14] concerns Staphylococcus aureus. The experiment in a line: Antibacterial activity against Staphylococcus aureus Mu50 infected Balb/c mouse assessed as reduction of bacterial survival in kidney at 5.2 mg, ip bid administered for 4.5 days followed by bacterial infection measured after 5 days. It counts as functional.
The test system of series [15] is Staphylococcus aureus. The series is described as follows: Antibacterial activity against Staphylococcus aureus USA400 MW2 infected Balb/c mouse assessed as reduction of bacterial survival in kidney at 1.3 mg, ip bid administered for 4.5 days followed by bacterial infection measured after 5 days. It counts as functional, organism-based. In short, it runs like this: as §2

Series [16] deals with T2, 4,4'-diapophytoene desaturase (4,4'-diaponeurosporene-forming) (Staphylococcus aureus (strain Newman)) (UniProt O07855).
T2 sequence (whole entry): T1 sequence (O07855 whole entry)
Conditions: Staphylococcus aureus subsp. aureus str. Newman; 100 uM.

In general, IC50 refers to the concentration that gives 50% inhibition. Take `CN(C/C=C/c1ccc(F)cc1)Cc1cccc2ccoc12`: inhibition in series [1] was half-maximal at 31.2 nM (IC50). Regarding `CN(C/C=C/c1ccccc1F)Cc1cccc2ccoc12`, the IC50 in series [1] turned out to be 288 nM. For orientation: solubility means the concentration that dissolves in the medium under given conditions. Read a low solubility as little dissolved substance. As to `CN(C/C=C/c1ccc(Cl)cc1)Cc1cccc2ccoc12.Cl`, the IC50 amounted to 219 nM in series [2] and 6.2 nM in series [1]. Moreover, the solubility in [3] was 7400 µg/mL. In the case of `OC(Cn1cncn1)(Cn1cncn1)c1ccc(F)cc1F` [FLUCONAZOLE], the “MIC=<80” value came to 1 µg/mL (≈ 3.27 µM) in series [4], 2 µg/mL (≈ 6.53 µM) in series [5], 8 µg/mL (≈ 26.1 µM) in series [6] and 2 µg/mL (≈ 6.53 µM) in series [7]. `CN(C/C=C/c1ccc(Br)cc1)Cc1cccc2ccoc12.Cl`: the IC50 in series [2] came out at 355 nM; in series [1] it was 6.44 nM. In series [3], the concentration in solution (solubility) was 3900 µg/mL. Consider `CN(CC#Cc1ccccc1)Cc1cccc2ccoc12`, for which the IC50 in [1] turned out to be 164 nM. Consider `O=P([O-])([O-])C(CCCc1cccc(Cc2ccccc2)c1)S(=O)(=O)[O-].[K+].[K+].[K+]` (stereo not given), for which the Activity in series [8] came out at 1.58 deltalog10CFU; in [9] it was 0.25 deltalog10CFU; in series [10] it was 0.25 deltalog10CFU; in series [11] it was 1.87 deltalog10CFU; in series [12], 2.84 deltalog10CFU; in series [13], 1.14 deltalog10CFU. In series [14], the Activity was determined as 0.3 deltalog10CFU. Moreover, the outcome in [15] was Active. In series [1], `CN(C/C=C/c1ccc2ccccc2c1)Cc1cccc2ccoc12` showed an IC50 of 17.1 nM. Still for that read-out and setting: then `CN(C/C=C/c1ccc(C(C)(C)C)cc1)Cc1cccc2ccoc12`, with 46.7 nM; and `CN(C/C=C/C1CCCCC1)Cc1cccc2ccoc12`, with over 1000 nM. Broadly, the MIC80 is an inhibitory concentration at the 80% level, which refers to growth in some studies and to a panel of isolates in others. A low value points to greater potency. Compound `C[C@@H](c1ncncc1F)[C@](O)(Cn1cncn1)c1ccc(F)cc1F` [VORICONAZOLE] registered an MIC80 in series [4] of 0.03125 µg/mL (≈ 0.0895 µM). Also, the figures for the “MIC80 (lowest concentration giving ≥80% growth inhibition)” value in series [5] and in [6] were 0.03125 µg/mL (≈ 0.0895 µM) and 0.25 µg/mL (≈ 0.716 µM), respectively. Moreover, the “MIC=<80” value in series [7] is 0.03125 µg/mL (≈ 0.0895 µM). In [1], `CN(C/C=C/c1ccccc1)Cc1cccc2occc12` gave an IC50 of 759 nM.

The compound `C/C(=C\c1ccccc1)CN(C)Cc1cccc2ccoc12` registered an IC50 in [1] of over 1000 nM. In turn, `Cc1cccc(/C=C/CN(C)Cc2cccc3ccoc23)c1` came in with an IC50 in series [1] of over 1000 nM.

Consider `CN(CC/C=C/c1ccccc1)Cc1cccc2ccoc12`, for which the IC50 in series [1] is over 1000 nM. Still for that read-out and setting: the result for `CN(C/C=C/C=C/c1ccccc1)Cc1cccc2ccoc12` reads 4.2 nM. The compound `CC(=O)N1CCN(c2ccc(OCC3COC(Cn4ccnc4)(c4ccc(Cl)cc4Cl)O3)cc2)CC1` (stereo not given) [KETOCONAZOLE] gave an MIC80 in series [4] of 0.5 µg/mL (≈ 0.941 µM). Moreover, the results for the “MIC80 (lowest concentration giving ≥80% growth inhibition)” value in series [5] and in [6] were 0.0625 µg/mL (≈ 0.118 µM) and 2 µg/mL (≈ 3.76 µM), respectively. The “MIC=<80” value in series [7] turned out to be 0.0625 µg/mL (≈ 0.118 µM). `CN(C/C=C/C1CCCC1)Cc1cccc2ccoc12` registered an IC50 in series [1] of over 1000 nM.

In series [1], `Cc1ccc(/C=C/CN(C)Cc2cccc3ccoc23)cc1` displayed a 50% inhibitory concentration (IC50) of 35.2 nM. Regarding `CCN(C/C=C/c1ccccc1)Cc1cccc2ccoc12`, the IC50 in series [1] was over 1000 nM. `CN(C/C=C/c1ccc(Cl)cc1Cl)Cc1cccc2ccoc12.Cl`: the IC50 in series [2] is 740 nM; in series [1] it was 8.21 nM. In series [3], this compound came in with a solubility of 7200 µg/mL.

`CN(C/C=C/c1ccccc1)Cc1cccc2ccoc12` had an IC50 in series [1] of 247 nM. Same read-out and setting: then `CN(C/C=C/c1ccc([N+](=O)[O-])cc1)Cc1cccc2ccoc12`, with 71.7 nM; and `CN(C/C=C/c1ccco1)Cc1cccc2ccoc12`, with over 1000 nM; and `CN(C/C=C/c1ccccc1[N+](=O)[O-])Cc1cccc2ccoc12`, with over 1000 nM. The compound `CN(C/C=C/c1cccc(F)c1)Cc1cccc2ccoc12` yielded an IC50 in [1] of 513 nM. On the same count and under the same terms, then `C(=C\c1ccccc1)/CNCc1cccc2ccoc12`, with over 1000 nM; and `COC(=O)c1ccc(/C=C/CN(C)Cc2cccc3ccoc23)cc1`, with 16.9 nM.

For the compound `COc1ccc(/C=C/CN(C)Cc2cccc3ccoc23)cc1.Cl`, the IC50 in series [2] was determined as 684 nM; in series [1], 11.1 nM. This compound also yielded a solubility in [3] of 19700 µg/mL.

For `CN(Cc1cccc2ccoc12)C[C@@H]1C[C@H]1c1ccccc1`, the half-inhibitory concentration (IC50) in series [1] is over 1000 nM.

Take `CN(C/C=C/c1ccccc1)Cc1cccc2ccccc12`: the inhibition entry in series [16] is “Active”. Take `C/C=C/CN(C)Cc1cccc2ccoc12`: the IC50 in series [1] was over 1000 nM. For the compound `CN(CCCc1ccccc1)Cc1cccc2ccoc12`, the IC50 in [1] was over 1000 nM.

`CC(C)N(C/C=C/c1ccccc1)Cc1cccc2ccoc12`: the IC50 in series [1] was over 1000 nM. On the same count and under the same terms, the result for `CN(C/C=C/c1cccc2ccccc12)Cc1cccc2ccoc12` reads 888 nM; that for `CN(C/C=C/c1cccc([N+](=O)[O-])c1)Cc1cccc2ccoc12`, over 1000 nM.
